The test system of assay [1] is Mycobacterium tuberculosis. The assay is described as follows: Antimycobacterial activity against Mycobacterium tuberculosis H37Ra at 100 ug/mL after 24 to 48 hrs by MABA. It counts as functional. The procedure, abridged:
(§1)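 Compounds in DMSO (100× highest final concentration), diluted in 7H9GC; tested at 100, 50, 10 and 1 µg/mL in triplicate, three experiments. Frozen inoculum diluted in 7H9GC. Read visually and spectrophotometrically. […], mean given. Visual MIC = lowest concentration preventing blue-to-pink change.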

Assay [2] concerns Mycobacterium tuberculosis. As to the kind of experiment: Antimycobacterial activity against Mycobacterium tuberculosis H37Ra at 50 ug/mL after 24 to 48 hrs by MABA. It counts as functional. The procedure, abridged: as §1
A general note: Alamar Blue is a resazurin reagent that responds to reducing activity.

In assay [3] the test system is Mycobacterium tuberculosis. As to the kind of experiment: Antimycobacterial activity against Mycobacterium tuberculosis H37Ra at 10 ug/mL after 24 to 48 hrs by MABA. It is filed as functional. An outline of the steps: as §1
In assay [4] the test system is Mycobacterium avium. As to the kind of experiment: Antimycobacterial activity against Mycobacterium avium ATCC 25291 at 50 ug/mL after 24 to 48 hrs by MABA. It is filed as functional. An outline of the steps:
as §1

Assay [5] has as its system Staphylococcus aureus. The assay is described as follows: Antibacterial activity against Staphylococcus aureus up to 100 ug/ml after 16 to 20 hrs by broth microdilution method. It is filed as functional, organism-based. (In broth dilution the organism is exposed to a series of concentrations in liquid medium.)
Assay [6] relates to Staphylococcus epidermidis. The assay is described as follows: Antibacterial activity against Staphylococcus epidermidis up to 100 ug/ml after 16 to 20 hrs by broth microdilution method. It is filed as functional, organism-based.
The subject of assay [7] is Enterococcus faecalis. As to the kind of experiment: Antibacterial activity against Enterococcus faecalis up to 100 ug/ml after 16 to 20 hrs by broth microdilution method. It counts as functional, organism-based.
Assay [8] relates to Bacillus subtilis. The assay is described as follows: Antibacterial activity against Bacillus subtilis up to 100 ug/ml after 16 to 20 hrs by broth microdilution method. It counts as functional, organism-based.
Assay [9] relates to Streptococcus pneumoniae. The assay is described as follows: Antibacterial activity against Streptococcus pneumoniae up to 100 ug/ml after 16 to 20 hrs by broth microdilution method. It is filed as functional, organism-based.
The test system of assay [10] is Salmonella typhimurium. The assay is described as follows: Antibacterial activity against Salmonella Typhimurium up to 100 ug/ml after 16 to 20 hrs by broth microdilution method. It is filed as functional, organism-based. The note with it: Salmonella enterica subsp. enterica serovar Typhimurium.
For assay [11], the system named is Escherichia coli. The assay is described as follows: Antibacterial activity against Escherichia coli up to 100 ug/ml after 16 to 20 hrs by broth microdilution method. It counts as functional, organism-based.
For assay [12], the system named is Proteus vulgaris. The assay is described as follows: Antibacterial activity against Proteus vulgaris up to 100 ug/ml after 16 to 20 hrs by broth microdilution method. It counts as functional, organism-based.
Assay [13] relates to Pseudomonas aeruginosa. As to the kind of experiment: Antibacterial activity against Pseudomonas aeruginosa up to 100 ug/ml after 16 to 20 hrs by broth microdilution method. It counts as functional, organism-based.
In assay [14] the test system is HepG2. The assay is described as follows: Toxicity against HepG2 cells. Particulars: Homo sapiens. It counts as functional, cell-based.
For assay [15], the system named is Mycobacterium avium. The assay is described as follows: Antimycobacterial activity against Mycobacterium avium ATCC 25291 at 100 ug/mL after 24 to 48 hrs by MABA. It counts as functional. The procedure, abridged:
as §1

Assay [16] concerns Mycobacterium avium. As to the kind of experiment: Antimycobacterial activity against Mycobacterium avium ATCC 25291 at 10 ug/mL after 24 to 48 hrs by MABA. It is filed as functional. An outline of the steps: as §1
The subject of assay [17] is Mycobacterium avium. As to the kind of experiment: Antimycobacterial activity against Mycobacterium avium ATCC 25291 at 2 ug/mL after 24 to 48 hrs by MABA. It counts as functional.
Assay [18] concerns Mycobacterium avium. The assay is described as follows: Antimycobacterial activity against Mycobacterium avium ATCC 25291 at 1 ug/mL after 24 to 48 hrs by MABA. It is filed as functional. The procedure, abridged:
as §1

Assay [19] relates to Mycobacterium tuberculosis. The assay is described as follows: microbe, parasite or virus in culture. Particulars: H37Ra.
In assay [20] the test system is Mycobacterium tuberculosis. As to the kind of experiment: Antimycobacterial activity against Mycobacterium tuberculosis H37Ra by MABA. It counts as functional. Also on record: concentration or dose not given beside the values. An outline of the steps:
as §1

Assay [21] concerns Mycobacterium avium. As to the kind of experiment: Antimycobacterial activity against Mycobacterium avium ATCC 25291. It is filed as functional. Set-up: concentration or dose not given beside the values. The procedure, abridged: as §1

SMILES strings stand for the structures. Activity calls are given as the source filed them. No cut-off for these calls is given here.

In the case of `[N-]=[N+]=NC(CBr)c1cn(COCCO)c(=O)[nH]c1=O` (configuration not stated), in [1], the inhibition – broadly, the share of the control response that was lost under treatment – at 100 µg/mL worked out at 100%. The inhibition at 50 µg/mL in assay [2] and in assay [4] was 100% throughout. 10 µg/mL produced 50% inhibition in assay [3]. The result in [5], in [6], in [7], in assay [8], in assay [9] and in [10] was inactive. The outcome in [11], in [12] and in [13] was inactive. Besides, in [14], the Activity entry is “Not toxic”.
As for `[N-]=[N+]=NC(CI)c1cn(COCCO)c(=O)[nH]c1=O` (configuration not stated), the results for the inhibition at 100 µg/mL in assay [1] and in assay [15] were 100% and 50%, respectively. The inhibition at 50 µg/mL in assay [2] was 100%; in assay [4], 50%. This molecule gave an inhibition at 10 µg/mL in assay [3] of 50%. Besides, the outcome in assay [5], in assay [6], in [7], in [8], in assay [9] and in assay [10] was inactive. The result in [11], in assay [12] and in assay [13] was inactive. Further, the Activity result in assay [14] is “Not toxic”.
For the molecule `[N-]=[N+]=NC(CCl)c1cn(COCCO)c(=O)[nH]c1=O` (configuration not stated), the inhibition at 100 µg/mL in assay [1] and in assay [15] was 100% in each case. For the same molecule, the inhibition at 50 µg/mL in [2] and in assay [4] was 100% throughout. Also, the inhibition at 10 µg/mL in assay [3] and in [16] was 50% throughout. Moreover, the outcome in assay [5], in [6], in assay [7], in [8], in assay [9] and in assay [10] was inactive. For the same molecule, the outcome in assay [11], in [12] and in [13] was inactive. Further, the Activity result in assay [14] was “Not toxic”.
As to `CCCCCCCCC#Cc1cn(COC(CO)CO)c(=O)[nH]c1=O`, the inhibition at 100 µg/mL in assay [1] and in assay [15] was 100% in each case. In addition, the inhibition at 50 µg/mL in [2] was 100%; in [4], 25%. In assay [3], this molecule returned an inhibition at 10 µg/mL of 50%. For the same molecule, the outcome in assay [5], in [6], in assay [7], in assay [8], in [9] and in [10] was inactive. Besides, the result in assay [11], in assay [12] and in assay [13] was inactive. In addition, in assay [14], the Activity result was “Not toxic”.
As to `C=C(N=[N+]=[N-])c1cn(COCCO)c(=O)[nH]c1=O`, the inhibition at 100 µg/mL turned out to be 100% in [1] and 50% in assay [15]. For the same molecule, the inhibition at 50 µg/mL in assay [2] is 100%; in assay [4] it was 50%. In addition, the inhibition at 10 µg/mL in [3] came out at 25%; in [16], 50%. For the same molecule, the outcome in [5], in assay [6], in [7], in assay [8], in [9] and in [10] was inactive. Besides, the outcome in assay [11], in assay [12] and in assay [13] was inactive. Moreover, the Activity entry in assay [14] is “Not toxic”.
`CC[C@H]1OC(=O)[C@H](C)[C@@H](O[C@H]2C[C@@](C)(OC)[C@@H](O)[C@H](C)O2)[C@H](C)[C@@H](O[C@@H]2O[C@H](C)C[C@H](N(C)C)[C@H]2O)[C@](C)(OC)C[C@@H](C)C(=O)[C@H](C)[C@@H](O)[C@]1(C)O` [CLARITHROMYCIN] registered an inhibition at 2 µg/mL in assay [17] of 95%.
As for `CO[C@H]1/C=C/O[C@@]2(C)Oc3c(C)c(O)c4c(O)c(c(/C=N/N5CCN(C)CC5)c(O)c4c3C2=O)NC(=O)/C(C)=C\C=C\[C@H](C)[C@H](O)[C@@H](C)[C@@H](O)[C@@H](C)[C@H](OC(C)=O)[C@@H]1C` [RIFAMPIN], the inhibition at 1 µg/mL in [18] and in assay [19] was 100% in each case. Further, 2 µg/mL produced 90% inhibition in [17].
As for `CCCCCC#Cc1cn(COCCO)c(=O)[nH]c1=O`, the Inhibition in [20] and in assay [21] was 0% throughout. The result in [5], in [6], in [7], in [8], in assay [9] and in [10] was inactive. The result in assay [11], in assay [12] and in assay [13] was inactive.
In the case of `CCCCCCCCCCC#Cc1cn(COC(CO)CO)c(=O)[nH]c1=O`, the inhibition at 100 µg/mL in assay [1] and in [15] was 100% in each case. Moreover, the inhibition at 50 µg/mL in assay [2] amounted to 100%; in assay [4], 25%. In addition, the inhibition at 10 µg/mL in assay [3] stood at 50%. Moreover, the result in assay [5], in [6], in assay [7], in assay [8], in assay [9] and in assay [10] was inactive. Besides, the result in assay [11], in [12] and in assay [13] was inactive. Besides, the Activity result in assay [14] is “Not toxic”.
For the molecule `Cc1cn(COCCO)c(=O)[nH]c1=O`, the Inhibition in assay [20] and in assay [21] was 0% throughout. The outcome in [5], in assay [6], in assay [7], in [8], in [9] and in assay [10] was inactive. The result in assay [11], in assay [12] and in assay [13] was inactive.

Source of the values: ChEMBL document CHEMBL1146361, “Studies on acyclic pyrimidines as inhibitors of mycobacteria” (Bioorg Med Chem, 2007).
